Source: ChEMBL document CHEMBL1146312, “Synthesis of OSW saponin analogs with modified sugar residues and their antiproliferative activities” (Bioorg Med Chem Lett, 2007)

Experiments:
Type in all cases: functional, cell-based
Jurkat = experiment: Antiproliferative activity against human Jurkat cells
Procedure, shortened: (§1)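 Proliferation of human RKO colon carcinoma, Jurkat T-cell leukemia and HeLa cervical cancer cells was followed by [3H]-thymidine incorporation. IC50 values were taken from this read-out.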

HeLa = experiment: Antiproliferative activity against human HeLa cells; procedure, shortened: as §1
RKO = experiment: Antiproliferative activity against human RKO cells; procedure, shortened: as §1

IC50 (Jurkat)	IC50 (HeLa)	SMILES	IC50 (RKO)
78 nM	1200 nM	CCCCCCCCCCCCOC(=O)[C@@H](C)[C@@]1(O)[C@@H](O[C@@H]2OC[C@H](O)[C@H](O)[C@H]2OC(C)=O)C[C@H]2[C@@H]3CC=C4C[C@@H](O)CC[C@]4(C)[C@H]3CC[C@@]21C	–
–	1100 nM	C=CCO[C@@H]1[C@@H](OC(C)=O)[C@H](O[C@H]2C[C@H]3[C@@H]4CC=C5C[C@@H](O)CC[C@]5(C)[C@H]4CC[C@]3(C)[C@@]2(O)[C@H](C)C(=O)OCCCCCCCCCCCC)OC[C@@H]1O	1700 nM
15 nM	71 nM	CCCCCCCCCCCCOC(=O)[C@@H](C)[C@@]1(O)[C@@H](O[C@@H]2OC[C@H](O)[C@H](O[C@@H]3OC[C@@H](O)[C@H](O)[C@H]3OC(=O)c3ccc(OC)cc3)[C@H]2OC(C)=O)C[C@H]2[C@@H]3CC=C4C[C@@H](O)CC[C@]4(C)[C@H]3CC[C@@]21C	0.7 nM
